# Assay results reported in ChEMBL document CHEMBL1275448, “Identification of a novel multidrug efflux pump of Mycobacterium tuberculosis” (2008).
# What was measured:
# [1] = tested on: Mycobacterium tuberculosis; assay: Resistance factor, ratio of MIC for Mycobacterium bovis BCG ML1034 to MIC for wild-type Mycobacterium bovis BCG; type: functional, variant bovis BCG
# How it was run: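 Resistance factor is the MABA MIC for BCG mutant ML1034 divided by the MIC for wild-type BCG. Both MICs were taken as ≥90% viability reduction, read by fluorescence (ex 530/em 590 nm).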
# [2] = tested on: Mycobacterium tuberculosis; assay: Antimicrobial activity against wild-type Mycobacterium bovis BCG by microplate Alamar blue assay; type: functional; details: variant bovis BCG
# How it was run: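 Whole-cell M. bovis BCG (Institut Pasteur) MABA; mutants carried IS1096::Km insertions. Growth was in Middlebrook 7H9 with 0.2% glycerol, 0.05% Tween 80 and 10% OADC. Final drug ranges: ampicillin 62.5–2,000 μg/ml, vancomycin 1.25–40 μg/ml, streptomycin 0.25–8 μg/ml, chloramphenicol 4–128 μg/ml, tetracycline 0.5–16 μg/ml. MIC was the lowest concentration cutting viability ≥90%, read by fluorescence (ex 530/em 590 nm, room temperature).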
structure (smiles),measurement,setting,value
CN[C@H](CC(C)C)C(=O)N[C@H]1C(=O)N[C@@H](CC(N)=O)C(=O)N[C@H]2C(=O)N[C@H]3C(=O)N[C@H](C(=O)N[C@H](C(=O)O)c4cc(O)cc(O)c4-c4cc3ccc4O)[C@H](O)c3ccc(c(Cl)c3)Oc3cc2cc(c3O[C@@H]2O[C@H](CO)[C@@H](O)[C@H](O)[C@H]2O[C@H]2C[C@](C)(N)[C@H](O)[C@H](C)O2)Oc2ccc(cc2Cl)[C@H]1O [VANCOMYCIN],Ratio,[1],4
same,MIC,[2],5 µg/mL
CC1(C)S[C@@H]2[C@H](NC(=O)[C@H](N)c3ccccc3)C(=O)N2[C@H]1C(=O)O [AMPICILLIN],Ratio,[1],32
same,MIC,[2],62.5 µg/mL
CN[C@@H]1[C@H](O[C@H]2[C@H](O[C@H]3[C@H](O)[C@@H](O)[C@H](N=C(N)N)[C@@H](O)[C@@H]3N=C(N)N)O[C@@H](C)[C@]2(O)C=O)O[C@@H](CO)[C@H](O)[C@H]1O [STREPTOMYCIN],Ratio,[1],32
same,MIC,[2],0.5 µg/mL
O=C(N[C@H](CO)[C@H](O)c1ccc([N+](=O)[O-])cc1)C(Cl)Cl [CHLORAMPHENICOL],Ratio,[1],64
same,MIC,[2],8 µg/mL
CN(C)[C@@H]1C(O)=C(C(N)=O)C(=O)[C@@]2(O)C(O)=C3C(=O)c4c(O)cccc4[C@@](C)(O)[C@H]3C[C@@H]12 [TETRACYCLINE],Ratio,[1],>8
same,MIC,[2],2 µg/mL
